# This is a sample that favours compounds with a hit; in the whole collection about 3% have one here.
# 5HT1E antag: 5-HT1E (human) receptor antagonism; inhibition, % at 6 µM; CHO 5-HT1E Ga15 NFAT-bla reporter, FRET, antagonist; 65,000 tested, 0.99% active; P28566; AID 571;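 active = inhibition above a set limit, the mean inhibition across every tested compound plus 3 SD, cut at about 29% in these data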;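 also: signal is the 460 over 535 nm emission ratio of beta-lactamase substrate; 0% = agonist plus DMSO wells and 100% = wells without agonist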
# 5-HT1A blocker: 5-HT1a (human) receptor antagonism. P08908. CHO 5-HT1a Ga15 NFAT-bla reporter, antagonist mode. inhibition, % at 10 µM. 62,000 tested, 0.68% active. AID 612;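 active = inhibition above the mean of all tested compounds plus 3 SD, cut at about 43% in these data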;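 also: receptor stimulated by 5-CT agonist at 100 nM near EC80; beta-lactamase reporter measured by ratiometric fluorescence of a cleavable substrate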
# Target sequence (P08908 whole entry, looked up): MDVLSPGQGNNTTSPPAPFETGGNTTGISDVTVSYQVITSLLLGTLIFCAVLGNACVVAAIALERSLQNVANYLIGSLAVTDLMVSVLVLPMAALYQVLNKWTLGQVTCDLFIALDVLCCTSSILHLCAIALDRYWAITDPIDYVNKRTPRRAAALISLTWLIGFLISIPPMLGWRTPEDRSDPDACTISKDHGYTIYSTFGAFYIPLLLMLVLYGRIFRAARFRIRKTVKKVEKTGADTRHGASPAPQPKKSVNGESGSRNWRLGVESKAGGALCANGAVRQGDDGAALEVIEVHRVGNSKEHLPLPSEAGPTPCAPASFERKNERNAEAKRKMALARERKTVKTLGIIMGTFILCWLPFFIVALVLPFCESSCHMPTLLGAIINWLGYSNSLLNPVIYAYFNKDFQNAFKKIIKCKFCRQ
# S1P1 ag pot: S1P1 (human) agonism or agonism potentiation | P21453 | S1P1 CRE-bla cells, forskolin, beta-lactamase FRET, potentiator mode; S1P1 agonist co-added at EC20, 2 nM; 100% = saturating reference agonist, 0% = basal | activation, % at 9.5 µM | 56,000 tested, 0.57% active;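 active = activation above a cutoff set at the mean activation of all tested compounds plus 3 SD, cut at about 54% in these data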;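 also: forskolin at 4 µM as EC80 and the EC20 agonist is SEW2871; 100% = SEW2871 at its EC100 plus forskolin at EC80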
# 5HT1E ag: agonists of human 5-HT1E serotonin receptor | P28566 | CHO 5-HT1E Ga15 NFAT-bla reporter, FRET; 0% DMSO wells, 100% control agonist wells | activation, % at 6 µM | 65,000 tested, 0.69% active | AID 574;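 active = activation above a set limit, the screen-wide mean activation plus 3 SD, cut at about 8.5% in these data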;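 also: 100% = positive control agonist at 1 µM giving full maximal response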
# S1P3 ag: agonists of human S1P3 receptor; S1P3 NFAT-BLA reporter cells, agonism, FRET ratio; relative to 1 µM S1P, basal subtracted; activation, % at 4.5 µM; 60,000 tested, 0.1% active;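 active = activation above the screen-wide mean plus 3 SD, cut at about 4.5% in these data, passing the limit was not always enough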
#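 Benchmarks: high control 1 µM S1P / System: stable CHO line with human S1P3, Gα16, NFAT-BLA reporter / Dosing: single compound concentration, 4.5 µM final / Timing: 4 h compound at 37 °C, 2 h substrate at RT / Measured by: FRET β-lactamase substrate fluorescence, excitation 405 nm, 460/535 nm emission ratio, background-subtracted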
# HTR1A agonist: 5-HT1a (human) receptor agonism; CHO 5-HT1a Ga15 NFAT-bla reporter, FRET ratio; 0% basal, 100% maximal reference agonist; P08908; activation, % at 10 µM; AID 567; 65,000 tested, 0.56% active;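 active = activation above the screen-wide mean activation plus 3 SD, cut at about 19% in these data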;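 also: 0% = DMSO wells and 100% = 5-CT at EC100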
# Active calls of the source: *; · = no result shown.
SMILES,5HT1E antag,5-HT1A blocker,S1P1 ag pot,5HT1E ag,S1P3 ag,HTR1A agonist
N#Cc1ccsc1NC(=O)COc1ccc(-c2nnco2)cc1,4,3,3,0,1,-3
N#Cc1nc(COc2ccc(Cl)cc2Cl)oc1N1CCN(c2ccccc2)CC1,7,57*,69*,-1,0,0
COc1ccc(CC(C)N2CCN(Cc3ccccc3)CC2)c(OC)c1 (stereo not drawn),5,92*,-1,-1,-2,-1
CCc1cc(-c2[nH]ncc2-c2ccc3c(c2)OCO3)c(O)cc1O,15,33,69*,0,-1,-4
CC(C)N(CCc1ccncc1)C(=O)Nc1ccc(Cl)c(Cl)c1,18,18,-6,0,0,-1
COC(=O)Nc1nc(C)c(C(=O)N(C)C)s1,-2,2,3,-1,0,19*
CCOc1cc(-c2nnc(-c3ccco3)o2)cc(OCC)c1OCC,4,-8,-18,1,-1,-2
CCOc1ccccc1NC(=O)CN(c1ccc(OC)cc1)S(=O)(=O)c1c(C)noc1C,68*,35,-1,0,-1,-1
COc1ccc(N2C(=O)C3CCCN3C2c2ccccc2OC)cc1 (stereo not drawn),-7,-1,-12,1,-1,2
CCn1c(=S)sc2c(=O)n(-c3ccccc3)c(SCC(=O)NCc3ccco3)nc21,-2,22,·,0,·,-1
COC(=O)c1ccc(CSc2nnc(SCc3ccc(C(=O)OC)o3)s2)o1,3,12,12,-1,0,-1
CC(=O)c1ccc(NS(=O)(=O)Cc2ccccc2)cc1,-4,4,-16,0,0,0
CCCOC(=O)c1ccc(Nc2cc(C)nc3ncnn23)cc1,-17,-22,-8,0,0,105*
Cc1cc(C(=O)CSc2nc3ccccc3c(=O)n2C)c(C)n1Cc1ccc2c(c1)OCO2,28,4,62*,0,0,-3
C#CCOc1nc(OCC#C)nc(OCC#C)n1,-6,-10,-3,0,-1,-1
c1ccc(-n2cnnc2SCc2cn3ccsc3n2)cc1,3,0,-4,0,-1,1
N#Cc1c(N)nc(SC2CCCCC2=O)c(C#N)c1-c1ccco1 (stereo not drawn),42*,-4,·,1,·,2

# From PubChem BioAssay
